Data set [1] deals with T1, Hypoxia inducible factors; HIF-1-alpha, HIF-2-alpha (Homo sapiens, UniProt Q16665+Q99814). The experiment in a line: Inhibition of 1,10-phenanthroline-induced HIF1 activation in human PC3 cells after 16 hrs by pTK-HRE3-luciferase reporter gene assay. The format is cell-based. The settings on record: pc-3. The gist of the method:
(§1)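 Cells transiently transfected with the pHRE-TK-Luc reporter (HIF-1) or the CMV-driven pGL3-Control plasmid, given compound, then exposed for 16 h to hypoxia (1% O2/5% CO2/94% N2, 37°C) or 10 μM 1,10-phenanthroline. Luciferase read-out: % inhibition = (1 − treated/induced light output) × 100. One experiment in triplicate.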
On the technique in general: In a reporter assay the amount or activity of a reporter protein is the signal.

For data set [2], the target named is T1, Hypoxia inducible factors; HIF-1-alpha, HIF-2-alpha. The experiment in a line: Inhibition of hypoxia-induced HIF1 activation in human PC3 cells after 16 hrs by pTK-HRE3-luciferase reporter gene assay. The format is cell-based. The settings on record: pc-3. The gist of the method:
as §1

A short description of data set [3]: Selectivity ratio of IC50 for inhibition of hypoxia-induced HIF1 activation in human T47D cells to IC50 for cytotoxicity to human T47D cells. The data set is classed as toxicity, cell-based. The settings on record: read-out: Ratio IC50.
Data set [4] has as its system MCF7. The experiment in a line: Cytotoxicity against human MCF7 cells under hypoxic condition after 48 hrs by natural red method. The format is functional, cell-based. The following applies: MCF7, 48 h. The gist of the method: (§2)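 Cells plated at 30,000/well in DMEM/F12 with 10% FCS and antibiotics and left overnight, then given compound in serum-free DMEM/F12. After a 30 min pre-exposure, incubation ran 48 h under normoxia (5% CO2/95% air) or hypoxia (1% O2/5% CO2/94% N2). Viability was read by neutral red, expressed as % inhibition, from one experiment in triplicate.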

In data set [5] the test system is PC-3. Description: Cytotoxicity against human PC3 cells under hypoxic condition after 48 hrs by natural red method. The settings on record: PC-3, 48 h. The format is functional, cell-based. The gist of the method:
as §2

Data set [6] concerns T47D. The experiment in a line: Cytotoxicity against human T47D cells under normoxic condition after 48 hrs by natural red method. The format is functional, cell-based. The method in brief: as §2
The subject of data set [7] is T47D. Description: Cytotoxicity against human T47D cells under hypoxic condition after 48 hrs by natural red method. The format is functional, cell-based. The method in brief: as §2
Data set [8] deals with T1, Hypoxia inducible factors; HIF-1-alpha, HIF-2-alpha. The experiment in a line: Inhibition of hypoxia-induced HIF1 activation in human T47D cells after 16 hrs by pTK-HRE3-luciferase reporter gene assay. The format is cell-based. The method in brief:
as §1

For data set [9] the target is unchanged. The experiment in a line: Inhibition of 1,10-phenanthroline-induced HIF1 activation in human T47D cells after 16 hrs by pTK-HRE3-luciferase reporter gene assay. The format is cell-based. The gist of the method: as §1
The subject of data set [10] is T47D. Description: Inhibition of electron transport protein complex 4 in human T47D cells assessed as decrease in oxygen consumption at 30 uM pretreated for 2 hrs before TMPD/ascorbate addition by mitochondrial respiration assay. The data set is classed as cell-based. The gist of the method:
(§3)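 T47D cells permeabilized with 30 μM digitonin in Clark-electrode chamber containing buffer of 20 mM HEPES pH 7.3, 120 mM KCl, 2 mM KH2PO4, 2 mM MgCl2, 1 mM EGTA, 0.3% fat-free BSA. Substrates: 5 mM pyruvate + 5 mM malate (complex I), 5 mM succinate (complex II), 5 mM ascorbate + 0.2 mM TMPD (complex IV); rotenone and antimycin A as inhibitors. Oxygen consumption monitored.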

Data set [11] concerns T47D. The experiment in a line: Inhibition of electron transport protein complex 3 in human T47D cells assessed as decrease in oxygen consumption at 30 uM pretreated for 2 hrs before succinate addition by mitochondrial respiration assay. The data set is classed as cell-based. The method in brief: as §3
Data set [12] deals with T47D. The experiment in a line: Inhibition of electron transport protein complex 2 in human T47D cells assessed as decrease in oxygen consumption at 30 uM pretreated for 2 hrs before succinate addition by mitochondrial respiration assay. The data set is classed as cell-based. The method in brief:
as §3

Data set [13] relates to T47D. The experiment in a line: Inhibition of electron transport protein complex 1 in human T47D cells assessed as decrease in oxygen consumption at 30 uM pretreated for 2 hrs before malate and pyruvate addition by mitochondrial respiration assay. The format is cell-based. The method in brief: as §3
Data set [14] relates to T47D. The experiment in a line: Inhibition of cellular respiration in human T47D cells assessed as oxygen consumption at 30 uM. The format is functional, cell-based. The gist of the method:
(§4)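 Intact T47D cells (5×10^6, equilibrated to 30°C) in 1 mL serum- and antibiotic-free DMEM/F12, with 17.5 mM glucose as substrate, in a Clark-type oxygen electrode. After 15 min baseline, compound in isopropyl alcohol injected at 3 min intervals. Oxygen consumption measured in triplicate; one-way ANOVA with Bonferroni post test.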

In data set [15] the test system is T47D. The experiment in a line: Inhibition of cellular respiration in human T47D cells assessed as oxygen consumption at 10 uM. The format is functional. The method in brief:
as §4

Data set [16] has as its target Aryl hydrocarbon receptor nuclear translocator (Homo sapiens) (UniProt P27540). The experiment in a line: Inhibition of hypoxia-induced nuclear HIF1beta in human T47D cells at 10 uM after 4 hrs by Western blot analysis. The data set is classed as cell-based.
The target in data set [17] is Hypoxia-inducible factor 1-alpha (Homo sapiens) (UniProt Q16665). The experiment in a line: Inhibition of 1,10-phenanthroline-induced nuclear HIF1alpha in human T47D cells at 10 uM after 4 hrs by Western blot analysis. The data set is classed as cell-based.
Data set [18] relates to MCF7. The experiment in a line: Cytotoxicity against human MCF7 cells under normoxic condition after 48 hrs by natural red method. The following applies: MCF7, 48 h. The data set is classed as functional, cell-based. The method in brief: as §2
The subject of data set [19] is MDA-MB-231. Description: Cytotoxicity against human MDA-MB-231 cells under hypoxic condition after 48 hrs by natural red method. The format is functional, cell-based. The settings on record: MDA-MB-231, 48 h. The gist of the method:
as §2

The subject of data set [20] is PC-3. The experiment in a line: Cytotoxicity against human PC3 cells under normoxic condition after 48 hrs by natural red method. The data set is classed as functional, cell-based. The settings on record: PC-3, 48 h. The gist of the method: as §2
Data set [21] has as its system MDA-MB-231. Description: Cytotoxicity against human MDA-MB-231 cells under normoxic condition after 48 hrs by natural red method. The settings on record: MDA-MB-231, 48 h. The data set is classed as functional, cell-based. The method in brief: as §2
In data set [22] the target is T1, Hypoxia inducible factors; HIF-1-alpha, HIF-2-alpha. The experiment in a line: Inhibition of hypoxia-induced HIF1 activation in human T47D cells at 30 uM after 16 hrs by pTK-HRE3-luciferase reporter gene assay. The format is cell-based. The gist of the method:
as §1

In data set [23] the test system is T47D. The experiment in a line: Cytotoxicity against human T47D cells under hypoxic conditions at 30 uM after 48 hrs by natural red method. The format is functional. The gist of the method: as §2
For data set [24], the system named is T47D. Description: Inhibition of hypoxia-induced VEGF secretion in human T47D cells after 16 hrs by ELISA. The data set is classed as functional, cell-based. The gist of the method: (§5)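 T47D plated at 356,000 cells/well and left overnight at 37°C. Compound added in serum-free DMEM/F12 for 30 min under air, then 16 h under hypoxia (1% O2/5% CO2/94% N2) or with 10 μM 1,10-phenanthroline. Secreted VEGF in conditioned medium was measured by ELISA and normalized to total lysate protein (BCA).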
(In general: ELISA stands for enzyme-linked immunosorbent assay.)

Data set [25] deals with T47D. The experiment in a line: Inhibition of 1,10-phenanthroline-induced VEGF secretion in human T47D cells at 30 uM after 16 hrs by ELISA. The data set is classed as functional, cell-based. The gist of the method:
as §5

Data set [26] can be described thus: Selectivity for inhibition of hypoxia-induced HIF1 activation in human T47D cells over cytotoxicity to human T47D cells. The data set is classed as toxicity, cell-based.
Data set [27] has as its target Hypoxia-inducible factor 1-alpha (Homo sapiens) (UniProt Q16665). The experiment in a line: Inhibition of hypoxia-induced nuclear HIF1alpha in human T47D cells at 10 uM after 4 hrs by Western blot analysis. The format is cell-based. (In general: Immunoblotting shows a protein as a band on a membrane.)

Active and inactive are the calls of the source. The rule behind the calls is not given here.

This is an account of results in ChEMBL document CHEMBL1154240, “Molecular-targeted antitumor agents. 19. Furospongolide from a marine Lendenfeldia sp. sponge inhibits hypoxia-inducible factor-1 activation in breast tumor cells” (J Nat Prod, 2008).

Hypoxia-inducible factor 1-alpha (Homo sapiens), sequence (Q16665 whole entry, looked up): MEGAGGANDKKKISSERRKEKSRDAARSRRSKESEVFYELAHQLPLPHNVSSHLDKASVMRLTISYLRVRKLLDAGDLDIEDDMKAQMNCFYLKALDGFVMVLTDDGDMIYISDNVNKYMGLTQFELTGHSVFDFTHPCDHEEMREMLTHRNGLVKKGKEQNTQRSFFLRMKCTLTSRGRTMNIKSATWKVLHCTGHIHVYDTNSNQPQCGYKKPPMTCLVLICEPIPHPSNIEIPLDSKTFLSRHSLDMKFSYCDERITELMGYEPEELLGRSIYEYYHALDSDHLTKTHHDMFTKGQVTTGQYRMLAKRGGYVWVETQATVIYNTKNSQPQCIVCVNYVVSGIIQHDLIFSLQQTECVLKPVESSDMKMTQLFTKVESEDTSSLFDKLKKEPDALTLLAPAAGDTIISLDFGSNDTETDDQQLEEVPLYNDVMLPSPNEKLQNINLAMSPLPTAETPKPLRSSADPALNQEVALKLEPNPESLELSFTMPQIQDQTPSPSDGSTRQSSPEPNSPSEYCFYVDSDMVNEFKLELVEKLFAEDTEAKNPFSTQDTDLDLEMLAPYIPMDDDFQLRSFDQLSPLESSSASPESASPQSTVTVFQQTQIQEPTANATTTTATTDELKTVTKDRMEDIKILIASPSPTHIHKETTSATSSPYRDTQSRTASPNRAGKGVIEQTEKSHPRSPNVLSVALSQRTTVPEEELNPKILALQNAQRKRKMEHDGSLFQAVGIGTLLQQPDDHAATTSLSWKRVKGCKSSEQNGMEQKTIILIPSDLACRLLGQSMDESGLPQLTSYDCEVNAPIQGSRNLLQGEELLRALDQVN
Aryl hydrocarbon receptor nuclear translocator (Homo sapiens), sequence (P27540 whole entry): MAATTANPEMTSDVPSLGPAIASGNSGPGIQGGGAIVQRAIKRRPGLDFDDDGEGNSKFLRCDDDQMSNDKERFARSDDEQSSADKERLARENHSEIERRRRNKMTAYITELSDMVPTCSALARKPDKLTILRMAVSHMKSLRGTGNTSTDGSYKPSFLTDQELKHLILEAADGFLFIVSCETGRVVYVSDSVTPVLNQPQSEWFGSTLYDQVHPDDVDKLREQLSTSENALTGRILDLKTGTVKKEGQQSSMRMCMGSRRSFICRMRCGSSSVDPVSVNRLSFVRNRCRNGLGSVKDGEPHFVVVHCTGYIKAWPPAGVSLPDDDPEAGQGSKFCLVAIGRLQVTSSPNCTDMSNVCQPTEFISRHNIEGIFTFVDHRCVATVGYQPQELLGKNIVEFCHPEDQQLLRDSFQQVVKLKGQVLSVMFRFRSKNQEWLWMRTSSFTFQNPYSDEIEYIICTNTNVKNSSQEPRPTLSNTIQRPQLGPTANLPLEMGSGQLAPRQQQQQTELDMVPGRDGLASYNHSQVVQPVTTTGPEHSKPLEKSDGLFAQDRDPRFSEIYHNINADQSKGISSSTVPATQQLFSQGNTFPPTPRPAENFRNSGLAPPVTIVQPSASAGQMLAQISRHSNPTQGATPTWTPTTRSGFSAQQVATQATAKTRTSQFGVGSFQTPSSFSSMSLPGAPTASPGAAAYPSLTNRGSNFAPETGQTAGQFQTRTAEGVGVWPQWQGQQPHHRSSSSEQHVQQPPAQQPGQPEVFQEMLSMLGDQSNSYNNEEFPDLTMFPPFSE

For orientation: IC50 means the concentration that gives 50% inhibition. Regarding `CC(=O)C1=CC[C@H]2[C@]3(C)CC[C@H]4C(C)(C)CCC[C@]4(CO)[C@H]3C[C@H](O)[C@]2(C)[C@H]1C=O`, the IC50 in data set [1] was 800 nM; in data set [2], 500 nM; in [4], 700 nM; in [5], 900 nM; in data set [6] it was 1000 nM; in data set [7], 1600 nM. The IC50 amounted to 400 nM in [8] and 200 nM in data set [9]. Moreover, the selectivity ratio in [3] amounted to 3.
What is called inhibition is the percentage by which the read-out fell short of the control. As for `C/C(=C\CCc1ccoc1)CC/C=C(\C)CCCC1=CC(=O)OC1` [FUROSPONGOLIDE], the IC50 was more than 30000 nM in data set [1]; more than 30000 nM in [2]; more than 30000 nM in [4]; 29000 nM in data set [18]; more than 30000 nM in data set [19]; more than 30000 nM in data set [5]. For the same compound, the IC50 is more than 30000 nM in data set [20]; 14000 nM in data set [6]; more than 30000 nM in data set [7]; more than 30000 nM in data set [21]; 2900 nM in data set [8]; 10900 nM in data set [9]. Moreover, the result in data set [10], in [11] and in [12] was inactive. In addition, the outcome in [13] was Active. Also, the inhibition entry in data set [14], in [16] and in data set [27] was “Active” each time. Besides, in [15], the inhibition at 10 µM is 38%. Also, the inhibition entry in data set [17] and in [25] was “inactive” in each case. The inhibition in data set [22] was 97%; in [24] it was “Dose-dependent effect”. In addition, testing at 30 µM in [23] gave an inhibition of 26%. Further, in data set [26], the selectivity ratio is more than 10.
As for `COC(=O)[C@]12CCCC(C)(C)[C@@H]1CC[C@@]1(C)[C@@H]3CC=C(C(C)=O)[C@H](C=O)[C@@]3(C)C(=O)C[C@@H]12`, the IC50 was 9000 nM in data set [1]; 7700 nM in data set [2]; 6800 nM in [4]; 6100 nM in data set [18]; 2000 nM in data set [19]; 10200 nM in data set [5]. Besides, the IC50 in data set [20] is 6400 nM; in data set [6] it was 5500 nM; in data set [7], 10800 nM; in data set [21], 1900 nM; in data set [8], 2700 nM; in data set [9], 1000 nM.
Regarding `CC(=O)C1=CC[C@H]2[C@]3(C)CC[C@H]4C(C)(C)CCC[C@]4(CO)[C@H]3CC(=O)[C@]2(C)[C@H]1C=O`, the IC50 in data set [1] amounted to 1000 nM; in data set [2], 900 nM; in data set [4], 600 nM; in [18], 600 nM; in data set [19], 300 nM; in data set [5], 1100 nM. Besides, the IC50 is 800 nM in [20]; 1200 nM in data set [6]; 1800 nM in data set [7]; 300 nM in data set [21]; 500 nM in [8]; 200 nM in [9].
